Calls of active or inactive are those of the source. No cut-off for these calls is given here.
Experiments:
[1] = Tmax in Sprague-Dawley rat cortex at 2 x 10^-5 mol/kg, iv by LC-MS analysis; format: ADME, organism-based; conditions: 2e-05 mol/kg
In short: (§1)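 Male Sprague-Dawley rats (260-280 g, n = 4) given a single iv dose of 6 mg/kg. Blood was taken from the jugular vein into heparin tubes under ether, and plasma was spun out and stored at -70 °C. After saline perfusion, cortex was homogenized in 2 volumes of water. Samples were precipitated with acetonitrile with internal standard added and quantified by LC-MS against a weighted linear calibration.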

Rattus norvegicus [2] = experiment: In vivo neuroprotective activity in Sprague-Dawley rat transient middle cerebral artery occlusion model assessed as suppression of neuropathological changes at 1.5 to 6 mg/kg, iv measured 24 hrs post reperfusion by uranyl acetate/lead citrate staining-based transmission electron microscopic analysis; format: functional, organism-based
In short: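 Rats had 60 min MCAO with iv dosing (1.5-6.0 mg/kg) at reperfusion. At 24 h they were perfused with PBS, then acrolein in 2% paraformaldehyde. Tissue was postfixed in 2.5% glutaraldehyde for 2 h and 1% OsO4 for 2 h, dehydrated and Epon-embedded. Ultrathin sections were stained with uranyl acetate/lead citrate and examined by TEM at 12000×.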

Rattus norvegicus [3] = experiment: In vivo neuroprotective activity in Sprague-Dawley rat transient middle cerebral artery occlusion model assessed as reduction of infarct size at 6 mg/kg, iv measured 24 hrs post reperfusion by TTC staining assay relative to vehicle-treated control; format: functional; parameters: scale not given: the % may be the effect or the level left
In short: (§2)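 Male Sprague-Dawley rats, 7 weeks, 260–280 g, under 10% chloral hydrate ip. Right MCA occluded 60 min by tip-burned 4-0 nylon thread via common carotid, then reperfused. Saline or drug given iv at reperfusion, ethanol as cosolvent. Killed 24 h later; six 2 mm slices in 1% TTC in PBS, 37 °C, 30 min. Infarct area traced as % of total area; n = 12.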

[4] = Volume of distribution in Sprague-Dawley rat cortex at 2 x 10^-5 mol/kg, iv by LC-MS analysis; format: ADME, organism-based; conditions: 2e-05 mol/kg; in short: as §1
Rattus norvegicus [5] = experiment: Anti-ischemia activity in Sprague-Dawley rat transient middle cerebral artery occlusion model assessed as upregulation of Bcl-2 protein expression in hippocampus at 1.5 to 6 mg/kg, iv measured 24 hrs post reperfusion by Western blot analysis relative to vehicle-treated control; format: functional, organism-based
In short: (§3)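 Rats underwent 60 min intraluminal right MCA occlusion under chloral hydrate, then reperfusion, with iv saline or drug (1.5, 3.0, 6.0 mg/kg) at reperfusion. At 24 h they were saline-perfused and cortex and hippocampus lysed in RIPA buffer. Protein was BCA-normalized, run on SDS-PAGE and blotted for Bcl-2, Bax, cleaved caspase-3 and β-actin with ECL detection; n = 4.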

[6] = Clearance in Sprague-Dawley rat plasma at 2 x 10^-5 mol/kg, iv by LC-MS analysis; format: ADME, organism-based; conditions: 2e-05 mol/kg; in short: as §1
[7] = AUC in Sprague-Dawley rat cortex at 2 x 10^-5 mol/kg, iv by LC-MS analysis; format: ADME, organism-based; conditions: 2e-05 mol/kg; in short: as §1
Rattus norvegicus [8] = experiment: In vivo neuroprotective activity in iv dosed Sprague-Dawley rat transient middle cerebral artery occlusion model assessed as suppression of neuronal loss in hippocampus measured 24 hrs post reperfusion by nissl staining assay; format: functional, organism-based
In short: (§4)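 After 60 min transient MCAO with iv treatment at reperfusion, rats were perfused at 24 h with PBS, then 4% buffered paraformaldehyde. Brains were paraffin-embedded and coronal sections stained with 0.5% cresyl fast violet (Nissl). Cortex and hippocampus were examined at 200×.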

Rattus norvegicus [9] = experiment: Anti-ischemia activity in Sprague-Dawley rat transient middle cerebral artery occlusion model assessed as upregulation of Bcl-2 protein expression in cerebral cortex at 1.5 to 6 mg/kg, iv measured 24 hrs post reperfusion by Western blot analysis relative to vehicle-treated control; format: functional, organism-based; in short: as §3
PC-12 = experiment: Neuroprotective activity in rat PC12 cells assessed as attenuation of oxygen-glucose deprivation-induced cellular damage at 10 uM by MTT assay relative to control; format: functional
In short: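 PC12 cells were seeded at 5×10^3/well for 24 h. OGD insult was low-glucose medium plus 5 mM sodium dithionite for 24 h, given together with 10 µM compound. MTT (5 mg/mL) was added for 4 h and absorbance read at 570 nm. Viability was expressed as % of full-medium control; n = 3.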

Rattus norvegicus [10] = experiment: In vivo neuroprotective activity in Sprague-Dawley rat transient middle cerebral artery occlusion model assessed as suppression of neuronal loss in cerebral cortex at 1.5 to 6 mg/kg, iv measured 24 hrs post reperfusion by TUNEL assay; format: functional, organism-based
In short: (§5)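 Transient MCAO in rats (60 min occlusion), with iv treatment at 1.5, 3.0 or 6.0 mg/kg at reperfusion. At 24 h brains were perfusion-fixed in 4% paraformaldehyde and paraffin-embedded. Hippocampal or cortical sections were proteinase K-treated (20 µg/mL, 15 min, RT), given TdT reaction (37 °C, 1 h) and anti-digoxigenin-AP detection, and TUNEL-positive cells were examined at 200×.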

[11] = Cmax in Sprague-Dawley rat cortex at 2 x 10^-5 mol/kg, iv measured at 2 mins by LC-MS analysis; format: ADME, organism-based; conditions: 2e-05 mol/kg; in short: as §1
Cortex = experiment: Clearance in Sprague-Dawley rat cortex at 2 x 10^-5 mol/kg, iv by LC-MS analysis; format: ADME, organism-based; conditions: in vivo; in short: as §1
[12] = AUC in Sprague-Dawley rat plasma at 2 x 10^-5 mol/kg, iv by LC-MS analysis; format: ADME, organism-based; conditions: 2e-05 mol/kg; in short: as §1
Rattus norvegicus [13] = experiment: In vivo neuroprotective activity in iv dosed Sprague-Dawley rat transient middle cerebral artery occlusion model assessed as suppression of neuronal loss in cerebral cortex measured 24 hrs post reperfusion by nissl staining assay; format: functional, organism-based; in short: as §4
[14] = Terminal half life in Sprague-Dawley rat plasma at 2 x 10^-5 mol/kg, iv by LC-MS analysis; format: ADME, organism-based; conditions: 2e-05 mol/kg, read-out: beta t1/2; in short: as §1
Rattus norvegicus [15] = experiment: In vivo neuroprotective activity in Sprague-Dawley rat transient middle cerebral artery occlusion model assessed as reduction of infarct size at 3 mg/kg, iv measured 24 hrs post reperfusion by TTC staining assay relative to vehicle-treated control; format: functional; parameters: scale not given: the % may be the effect or the level left; in short: as §2
[16] = Cmax in Sprague-Dawley rat plasma at 2 x 10^-5 mol/kg, iv measured at 2 mins by LC-MS analysis; format: ADME, organism-based; conditions: 2e-05 mol/kg; in short: as §1
Rattus norvegicus [17] = experiment: In vivo neuroprotective activity in Sprague-Dawley rat transient middle cerebral artery occlusion model assessed as suppression of neuronal loss in hippocampus at 1.5 to 6 mg/kg, iv measured 24 hrs post reperfusion by TUNEL assay; format: functional, organism-based; in short: as §5
Rattus norvegicus [18] = experiment: In vivo neuroprotective activity in Sprague-Dawley rat transient middle cerebral artery occlusion model assessed as reduction of brain-water content at 1.5 to 6 mg/kg, iv measured 24 hrs post reperfusion; format: functional, organism-based
In short: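 Male SD rats (7 weeks, 260-280 g) had 60 min transient right MCA occlusion with a nylon filament, then reperfusion. Saline or drug (1.5, 3.0, 6.0 mg/kg) was injected iv at reperfusion. Animals without neurological deficit were replaced. At 24 h brains were oven-dried at 110 °C for 24 h, and water content was taken as (wet−dry)/wet; n = 12.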

Rattus norvegicus [19] = experiment: Anti-ischemia activity in Sprague-Dawley rat transient middle cerebral artery occlusion model assessed as inhibition of cleaved caspase-3 protein expression in cerebral cortex at 1.5 to 6 mg/kg, iv measured 24 hrs post reperfusion by Western blot analysis relative to vehicle-treated control; format: functional, organism-based; in short: as §3
[20] = Tmax in Sprague-Dawley rat plasma at 2 x 10^-5 mol/kg, iv by LC-MS analysis; format: ADME, organism-based; conditions: 2e-05 mol/kg; in short: as §1

COc1cc(O)cc2oc(=O)c(N3CCN(C)CC3)c(C)c12
Tmax [1]: 2 min
Activity (Rattus norvegicus [2]): Active
Activity (Rattus norvegicus [3]): 18.89%
Vd [4]: 12.3 L
Activity (Rattus norvegicus [5]): Active
clearance [6]: 9 mL/min
AUC [7]: 42.4 ng·h/mL
Activity (Rattus norvegicus [8]): Dose-dependent effect
Activity (Rattus norvegicus [9]): Active
Activity (PC-12): 66%
Activity (Rattus norvegicus [10]): Active
Cmax [11]: 122 ng/mL
CL (Cortex): 0.558 L/min
AUC [12]: 2870 ng·h/mL
Activity (Rattus norvegicus [13]): Dose-dependent effect
half-life [14]: 6.51 min
Activity (Rattus norvegicus [15]): 20.36%
Cmax [16]: 13300 ng/mL
Activity (Rattus norvegicus [17]): Active
Activity (Rattus norvegicus [18]): Active
inhibition (Rattus norvegicus [19]): Active
Tmax [20]: 2 min
